Results of several laboratories.
Protocols differ between the studies behind these lines.
Target: Serine/threonine-protein kinase Nek3 (NEK3, Homo sapiens, UniProt P51956)
Residues used in one study (P51956 1-506): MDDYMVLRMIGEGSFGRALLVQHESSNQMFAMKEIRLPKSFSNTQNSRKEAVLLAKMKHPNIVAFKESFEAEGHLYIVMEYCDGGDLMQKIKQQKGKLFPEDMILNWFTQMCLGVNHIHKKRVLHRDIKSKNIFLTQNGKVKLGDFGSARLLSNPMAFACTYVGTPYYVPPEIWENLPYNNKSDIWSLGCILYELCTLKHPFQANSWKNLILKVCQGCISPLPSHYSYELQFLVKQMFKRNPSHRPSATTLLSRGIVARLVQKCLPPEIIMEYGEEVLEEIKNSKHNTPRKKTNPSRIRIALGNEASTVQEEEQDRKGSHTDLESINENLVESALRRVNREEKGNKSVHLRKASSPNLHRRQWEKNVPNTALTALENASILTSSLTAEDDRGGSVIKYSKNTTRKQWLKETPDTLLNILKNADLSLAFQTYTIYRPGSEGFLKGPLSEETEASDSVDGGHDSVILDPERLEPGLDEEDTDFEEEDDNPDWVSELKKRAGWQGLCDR

SMILES	read-out	method	tested at	remaining binding
Nc1ncc2c(n1)-c1c([nH]c3ccc(C#CC4CC4)cc13)CCCC2	binding	competition with immobilised ligand	1 µM	78%
CCCOc1ccc([C@@H]2[C@@H](C(=O)O)[C@H](c3ccc4c(c3)OCO4)CN2CC(=O)Nc2c(CC)cccc2CC)cc1	cell-free assay	competition with immobilised ligand	1 µM	100%
O=C(NCCCN1CCOCC1)c1ccc(Nc2ncc(Cl)c(-c3ccc(Cl)s3)n2)cc1	binding	competition with immobilised ligand	1 µM	0.5%
O=C(O)[C@@H]1[C@@H](Cn2nnc3ccccc3c2=O)CC[C@H]1C(=O)c1ccc(OCCC2CCOCC2)cc1	cell-free assay	competition with immobilised ligand	1 µM	83%
F[C@@H]1CCN(c2nccc(-c3cnn4ncccc34)n2)C1	binding		1 µM	90%
Cc1cnc(Nc2ccc(C(=O)N3CCC(N4CCCC4)CC3)cc2)nc1-c1cc2ccccc2s1	binding	competition with immobilised ligand	1 µM	2.4%
CC(C)CC(=O)N1CCc2nc(-c3ccc(Br)cc3)nc(N(C)Cc3ccccc3)c2C1	cell-free assay	competition with immobilised ligand	0.1 µM	100%
N[C@@H]1CCN(c2nccc(-c3cnn4ncccc34)n2)C1	binding		1 µM	95%
CCN1CCN(Cc2ccc(C(=O)Nc3ccc(C)c(Oc4ccc5c(c4)CC(=O)N5)c3)cc2C(F)(F)F)CC1	binding	competition with immobilised ligand	1 µM	100%
O=C(Nc1c[nH]nc1C(=O)NC1CCNCC1)c1cc(F)cc(F)c1	binding	competition with immobilised ligand	1 µM	100%
O=C(NCc1ncc(C(F)(F)F)cc1Cl)c1ccc2c(c1)C1(CCS(=O)(=O)CC1)[C@H](C1CC1)N2S(=O)(=O)c1ccc(F)cc1	cell-free assay	competition with immobilised ligand	1 µM	100%
C[C@@H]1CCN(c2nccc(-c3cnn4ncccc34)n2)C1	binding		1 µM	81%
COc1cnc(Nc2cccc(S(N)(=O)=O)c2)nc1N1CCN(c2ccccc2)C(=O)C1	binding	competition with immobilised ligand	1 µM	30%
CC1CCCN1c1nccc(-c2cnn3ncccc23)n1 (stereo not drawn)	binding		1 µM	82%
C[C@@H](c1ccc(-n2cnc3c(N)ncnc32)cc1)N1CCc2nn(C)c(Cc3ccccc3)c2C1=O	binding	competition with immobilised ligand	0.1 µM	30%
N#CC1(c2ccccn2)CCN(Cc2cc(C(=O)N3CCCC3)c(=O)n3ccccc23)CC1	cell-free assay	competition with immobilised ligand	1 µM	83%
CN(CCCC(F)(F)F)c1nccc(-c2cnn3ncccc23)n1	binding		1 µM	100%
COc1cc(-c2cn(C3CCc4ccccc4N(CC(F)(F)F)C3=O)nn2)ccc1-n1ccc(C)n1 (stereo not drawn)	cell-free assay	competition with immobilised ligand	1 µM	100%
CN(C)c1ncc(F)c(-c2cnn3ncccc23)n1	binding		1 µM	70%
O=C(c1ccc(Nc2ncc(Cl)c(-c3cc4ccccc4s3)n2)cc1)N1CCC(N2CCCC2)CC1	binding	competition with immobilised ligand	1 µM	1.3%
FC(F)(F)Oc1cccc(-c2cnc3ccc(-c4ccncc4)nn23)c1	cell-free assay	competition with immobilised ligand	5 µM	73%
